Source: ChEMBL document CHEMBL2384937, “Design, synthesis and biological evaluation of novel pyrimidine, 3-cyanopyridine and m-amino-N-phenylbenzamide based monocyclic EGFR tyrosine kinase inhibitors” (Bioorg Med Chem, 2013)
pIC50: −log10 of the molar value.

What was measured:
[1] = molecular target: Epidermal growth factor receptor (Homo sapiens, UniProt P00533); test: Inhibition of recombinant EGFR (unknown origin) after 10 mins by DELFIA/time-resolved fluorometry
[2] = molecular target: Receptor tyrosine-protein kinase erbB-2 (Homo sapiens, UniProt P04626); test: Inhibition of recombinant ErbB-2 (unknown origin) after 10 mins by DELFIA/time-resolved fluorometry
Receptor tyrosine-protein kinase erbB-2, sequence (P04626 whole entry): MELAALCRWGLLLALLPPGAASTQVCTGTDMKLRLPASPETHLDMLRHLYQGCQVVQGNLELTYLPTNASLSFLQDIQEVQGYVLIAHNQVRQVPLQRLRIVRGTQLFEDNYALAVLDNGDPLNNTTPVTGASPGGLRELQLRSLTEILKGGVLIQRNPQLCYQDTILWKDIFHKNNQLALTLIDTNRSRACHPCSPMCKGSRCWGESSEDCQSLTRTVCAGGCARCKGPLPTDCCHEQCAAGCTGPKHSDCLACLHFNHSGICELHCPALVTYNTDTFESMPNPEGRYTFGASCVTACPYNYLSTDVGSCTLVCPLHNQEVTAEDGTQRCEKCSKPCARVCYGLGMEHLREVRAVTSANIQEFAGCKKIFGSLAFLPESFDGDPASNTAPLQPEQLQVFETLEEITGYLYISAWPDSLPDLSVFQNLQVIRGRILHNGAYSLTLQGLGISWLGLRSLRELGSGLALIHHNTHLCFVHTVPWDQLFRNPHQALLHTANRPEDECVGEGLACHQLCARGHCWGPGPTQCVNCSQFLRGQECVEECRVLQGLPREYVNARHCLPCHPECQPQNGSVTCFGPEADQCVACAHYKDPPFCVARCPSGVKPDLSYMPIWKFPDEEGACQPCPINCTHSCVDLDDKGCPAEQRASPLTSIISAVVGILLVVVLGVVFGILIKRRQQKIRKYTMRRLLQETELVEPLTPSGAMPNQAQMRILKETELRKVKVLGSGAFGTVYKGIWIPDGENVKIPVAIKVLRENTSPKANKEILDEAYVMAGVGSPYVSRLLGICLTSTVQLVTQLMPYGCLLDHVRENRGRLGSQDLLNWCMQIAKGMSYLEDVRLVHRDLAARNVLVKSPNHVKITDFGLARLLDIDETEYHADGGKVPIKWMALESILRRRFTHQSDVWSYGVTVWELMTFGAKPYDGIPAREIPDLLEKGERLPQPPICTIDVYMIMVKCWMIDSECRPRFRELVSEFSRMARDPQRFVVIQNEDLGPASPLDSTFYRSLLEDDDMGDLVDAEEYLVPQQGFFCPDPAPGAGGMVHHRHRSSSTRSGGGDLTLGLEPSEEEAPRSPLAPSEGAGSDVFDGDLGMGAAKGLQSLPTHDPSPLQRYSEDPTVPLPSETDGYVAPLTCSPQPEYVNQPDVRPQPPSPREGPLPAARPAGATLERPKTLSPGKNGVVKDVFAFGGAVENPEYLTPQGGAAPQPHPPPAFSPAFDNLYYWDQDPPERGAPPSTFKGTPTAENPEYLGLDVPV
How it was run: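 Compound in DMSO, diluted in 25 mM HEPES pH 7.4, preincubated 10 min at room temperature with 12.5 ng recombinant ErbB-2. Reaction buffer with 20 mM HEPES, 2 mM MnCl₂, Na₃VO₄ and 1 mM DTT; 0.1 mM ATP–50 mM MgCl₂ added for 1 h. After washes, europium-labeled anti-phosphotyrosine antibody (400 ng) 1 h; enhancement solution, time-resolved fluorescence ex 340/em 615 nm. IC50 from percent-inhibition curves.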

A549 = test: Cytotoxicity against human A549 cells after 2 days by sulforhodamine B assay; assay type: functional, cell-based; settings: A549, 48 h
How it was run: (§1)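 Cells plated at 5 × 10⁴/mL in RPMI-1640 with 5% fetal bovine serum; next day dosed at 0.5, 5, 50, 500 and 5000 ng/mL and cultured 2 days. Survival read by sulforhodamine B staining; IC50 taken from growth curves. Standard deviations below 30%.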

HL-60 = test: Cytotoxicity against human HL60 cells after 2 days by sulforhodamine B assay; assay type: functional, cell-based; settings: HL-60, 48 h; how it was run: as §1

Epidermal growth factor receptor, sequence (P00533 whole entry): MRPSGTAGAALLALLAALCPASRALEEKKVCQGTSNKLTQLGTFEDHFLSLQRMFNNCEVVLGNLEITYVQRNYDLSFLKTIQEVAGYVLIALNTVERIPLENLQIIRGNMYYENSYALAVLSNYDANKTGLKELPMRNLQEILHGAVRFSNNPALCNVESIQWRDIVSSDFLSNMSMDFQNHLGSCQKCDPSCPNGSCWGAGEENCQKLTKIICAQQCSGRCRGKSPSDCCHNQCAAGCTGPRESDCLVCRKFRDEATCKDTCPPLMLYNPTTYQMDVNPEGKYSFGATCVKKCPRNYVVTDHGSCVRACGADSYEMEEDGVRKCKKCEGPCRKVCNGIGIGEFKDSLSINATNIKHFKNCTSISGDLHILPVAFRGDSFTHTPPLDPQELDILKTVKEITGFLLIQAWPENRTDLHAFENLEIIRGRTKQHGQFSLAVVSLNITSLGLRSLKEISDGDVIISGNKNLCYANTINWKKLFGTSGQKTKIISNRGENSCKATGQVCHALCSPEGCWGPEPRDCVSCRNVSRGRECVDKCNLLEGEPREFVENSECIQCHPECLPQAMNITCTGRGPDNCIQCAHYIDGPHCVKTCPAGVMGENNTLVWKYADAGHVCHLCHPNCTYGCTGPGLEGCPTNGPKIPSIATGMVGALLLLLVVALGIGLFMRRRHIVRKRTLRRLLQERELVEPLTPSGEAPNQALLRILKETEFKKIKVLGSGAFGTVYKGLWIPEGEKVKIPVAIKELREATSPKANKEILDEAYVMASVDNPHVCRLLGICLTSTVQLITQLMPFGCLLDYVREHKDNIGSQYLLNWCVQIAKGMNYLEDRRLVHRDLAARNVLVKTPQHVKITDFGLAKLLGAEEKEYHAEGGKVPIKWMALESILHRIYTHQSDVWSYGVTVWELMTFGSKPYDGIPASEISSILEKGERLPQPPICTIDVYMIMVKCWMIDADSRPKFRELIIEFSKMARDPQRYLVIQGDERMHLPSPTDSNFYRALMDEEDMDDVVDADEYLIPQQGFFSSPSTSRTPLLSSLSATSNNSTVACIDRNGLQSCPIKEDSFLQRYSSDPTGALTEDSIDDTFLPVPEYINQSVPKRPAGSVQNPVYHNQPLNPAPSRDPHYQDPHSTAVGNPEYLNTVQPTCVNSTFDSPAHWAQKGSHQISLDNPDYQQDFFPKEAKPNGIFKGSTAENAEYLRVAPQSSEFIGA

| Structure (SMILES) | pIC50 [1] | pIC50 [2] | pIC50 (A549) | pIC50 (HL-60) |
| --- | --- | --- | --- | --- |
| Cc1ncc(C#N)c(Nc2ccc(OCc3ccccn3)c(Cl)c2)c1C#Cc1ccc(CNCCS(C)(=O)=O)o1 | 5.82 |  |  |  |
| CCOc1cc(N)c(C(=O)Nc2ccc(F)c(Cl)c2)cc1NC(=O)/C=C/CN(C)C | 5.35 |  | < 5.00 | < 5.00 |
| CCOc1cc([N+](=O)[O-])c(C(=O)Nc2ccc(F)c(Cl)c2)cc1NC(=O)/C=C/CN(C)C | 5.22 |  | < 5.00 | 5.22 |
| CCOc1cc([N+](=O)[O-])c(C(=O)Nc2ccc(F)c(Cl)c2)cc1NC(=O)c1ccc(CN2CCN(C)CC2)cc1 | 5.30 |  | 5.22 | 5.26 |
| CN1CCN(Cc2ccc(C(=O)Nc3ccc(-c4cncc(C#N)c4Nc4ccc(OCc5cccc(F)c5)c(Cl)c4)cc3)cc2)CC1 | 5.60 |  | 5.22 | 5.74 |
| CCOc1cc(N)c(C(=O)Nc2ccc(F)c(Cl)c2)cc1NC(=O)c1ccc(CN2CCN(C)CC2)cc1 | 6.10 |  | < 5.00 | < 5.00 |
| Cc1ncc(C#N)c(Oc2ccc(OCc3ccccn3)c(Cl)c2)c1C#Cc1ccc(CNCCS(C)(=O)=O)o1 | < 5.30 |  |  |  |
| Cc1ncnc(Nc2ccc(OCc3cccc(F)c3)c(Cl)c2)c1/C=C/c1cccc(NC(=O)/C=C/CN(C)C)c1 | < 5.30 | < 5.00 |  |  |
| Cc1ncnc(Oc2ccc(OCc3ccccn3)c(Cl)c2)c1C#Cc1ccc(CNCCS(C)(=O)=O)o1 | < 5.30 |  |  |  |
| CCOc1cc([N+](=O)[O-])c(C(=O)Nc2ccc(OCc3ccccn3)c(Cl)c2)cc1NC(=O)/C=C/CN(C)C | 6.07 |  | 5.60 | 5.40 |
| Cc1ncc(C#N)c(Nc2ccc(OCc3ccccn3)c(Cl)c2)c1/C=C/c1cccc(NC(=O)/C=C/CN(C)C)c1 | < 5.30 | < 5.00 |  |  |
| CN(C)C/C=C/C(=O)Nc1ccc(-c2cncc(C#N)c2Nc2ccc(OCc3cccc(F)c3)c(Cl)c2)cc1 | 6.18 |  | 5.15 | < 5.00 |
| Cc1ccc(NC(=O)/C=C/CN(C)C)cc1C(=O)Nc1nccc(-c2cccnc2)n1 | 5.30 |  | < 5.00 |  |
| CCOc1ccc(C(=O)Nc2ccc(OCc3ccccn3)c(Cl)c2)cc1NC(=O)c1ccc(CN2CCN(C)CC2)cc1 | 5.46 |  | 5.22 | < 5.00 |
| CCOc1ccc(C(=O)Nc2ccc(OCc3ccccn3)c(Cl)c2)cc1NC(=O)/C=C/CN(C)C | 5.92 |  | < 5.00 | < 5.00 |
| CCOc1cc(N)c(C(=O)Nc2ccc(OCc3ccccn3)c(Cl)c2)cc1NC(=O)c1ccc(CN2CCN(C)CC2)cc1 | 6.00 |  | 5.22 | 5.10 |
| CCOc1cc([N+](=O)[O-])c(C(=O)Nc2ccc(OCc3ccccn3)c(Cl)c2)cc1NC(=O)c1ccc(CN2CCN(C)CC2)cc1 |  |  | 5.46 | 5.30 |
| CCOc1ccc(C(=O)Nc2nccc(-c3cccnc3)n2)cc1NC(=O)c1ccc(CN2CCN(C)CC2)cc1 |  |  | < 5.00 | < 5.00 |
| CN1CCN(Cc2ccc(C(=O)Nc3ccc(-c4cncc(C#N)c4Nc4ccc(F)c(Cl)c4)cc3)cc2)CC1 | 5.52 |  | < 5.00 | 5.30 |

Second part, led by results:

| pIC50 [1] | pIC50 [2] | Structure (SMILES) | pIC50 (A549) | pIC50 (HL-60) |
| --- | --- | --- | --- | --- |
| < 5.30 | < 5.00 | Cc1ncc(C#N)c(Nc2ccc(OCc3ccccn3)c(Cl)c2)c1/C=C/c1ccc(CNCCS(C)(=O)=O)o1 |  |  |
| 6.34 | < 5.00 | Cc1ncnc(Nc2ccc(OCc3cccc(F)c3)c(Cl)c2)c1/C=C/c1ccc(CNCCS(C)(=O)=O)o1 |  |  |
| 6.10 |  | CCOc1cc(N)c(C(=O)Nc2ccc(OCc3ccccn3)c(Cl)c2)cc1NC(=O)/C=C/CN(C)C | < 5.00 | < 5.00 |
| 5.82 |  | CCOc1cc(N)c(C(=O)Nc2ccc(OCc3cccc(F)c3)c(Cl)c2)cc1NC(=O)/C=C/CN(C)C | 5.26 | 5.22 |
| 5.64 |  | CN1CCN(Cc2ccc(C(=O)Nc3ccc(-c4cncc(C#N)c4Nc4ccc(OCc5ccccn5)c(Cl)c4)cc3)cc2)CC1 | < 5.00 | 5.22 |
| 6.35 |  | Cc1ccc(NC(=O)/C=C/CN(C)C)cc1C(=O)Nc1ccc(OCc2cccc(F)c2)c(Cl)c1 | 5.15 | 5.26 |
| 5.22 |  | Cc1ccc(NC(=O)c2ccc(CN3CCN(C)CC3)cc2)cc1C(=O)Nc1nccc(-c2cccc(F)c2)n1 | < 5.00 |  |
| 5.46 |  | CN(C)C/C=C/C(=O)Nc1ccc(-c2cncc(C#N)c2Nc2ccc(F)c(Cl)c2)cc1 | < 5.00 | 5.22 |
| 6.22 |  | Cc1ccc(NC(=O)c2ccc(CN3CCN(C)CC3)cc2)cc1C(=O)Nc1ccc(OCc2cccc(F)c2)c(Cl)c1 | 5.26 | 5.22 |
| 5.22 |  | CCOc1ccc(C(=O)Nc2nccc(-c3cccnc3)n2)cc1NC(=O)/C=C/CN(C)C | < 5.00 | < 5.00 |
| < 5.30 |  | CC(=O)c1ccc(Nc2c(C#N)cncc2-c2ccc(NC(=O)c3ccc(CN4CCN(C)CC4)cc3)cc2)cc1 | < 5.00 | 5.30 |
| < 5.30 |  | CC(=O)c1ccc(Nc2c(C#N)cncc2-c2ccc(NC(=O)/C=C/CN(C)C)cc2)cc1 | < 5.00 | < 5.00 |
| 5.70 |  | CCOc1cc([N+](=O)[O-])c(C(=O)Nc2ccc(OCc3cccc(F)c3)c(Cl)c2)cc1NC(=O)/C=C/CN(C)C | 5.46 | 5.40 |
| < 5.30 |  | CN(C)C/C=C/C(=O)Nc1ccc(-c2cncc(C#N)c2Nc2ccc(OCc3ccccn3)c(Cl)c2)cc1 | < 5.00 | < 5.00 |
| 7.35 | < 5.00 | Cc1ncnc(Nc2ccc(OCc3cccc(F)c3)c(Cl)c2)c1C#Cc1ccc(CNCCS(C)(=O)=O)o1 |  |  |
| 5.26 |  | CCOc1cc([N+](=O)[O-])c(C(=O)Nc2ccc(OCc3cccc(F)c3)c(Cl)c2)cc1NC(=O)c1ccc(CN2CCN(C)CC2)cc1 | 5.22 | 5.35 |
| 5.30 |  | CCOc1cc(N)c(C(=O)Nc2ccc(OCc3cccc(F)c3)c(Cl)c2)cc1NC(=O)c1ccc(CN2CCN(C)CC2)cc1 | 5.22 | 5.15 |
